Measurements gathered from unrelated publications.
Compare with care: the assays were run in different laboratories.
Target: Casein kinase II subunit alpha (CSNK2A1, Homo sapiens, UniProt P68400)

| SMILES | assay | setting | remaining binding [%] |
| --- | --- | --- | --- |
| N[C@H]1CCN(c2nccc(-c3cnn4ncccc34)n2)C1 | binding | 1 µM | 89 |
| COc1ncc2cc3ccccc3nc2c1C#N | cell-free assay, competition with immobilised ligand | 5 µM | 92 |
| O=C(c1ccc(Nc2ncc(Cl)c(-c3cc4ccccc4s3)n2)cc1)N1CCC(N2CCCC2)CC1 | binding, competition with immobilised ligand | 1 µM | 0.9 |
| N#CC1(c2ccccn2)CCN(Cc2cc(C(=O)N3CCCC3)c(=O)n3ccccc23)CC1 | cell-free assay, competition with immobilised ligand | 1 µM | 100 |
| c1cncc(-c2cccc(Nc3nccc(NC4CCCCC4)n3)c2)c1 | binding, competition with immobilised ligand | 10 µM | 72 |
| COc1ccnn2ncc(-c3ccnc(N(C)C)n3)c12 | binding | 1 µM | 74 |
| O=C(c1ccc(Nc2nccc(-c3cc4ccccc4s3)n2)cc1)N1CCC(N2CCCC2)CC1 | binding, competition with immobilised ligand | 1 µM | 23 |
| CN(C)c1ncc(F)c(-c2cnn3ncccc23)n1 | binding | 1 µM | 100 |
| COc1cc(-c2cn(C3CCc4c(F)cccc4N(CC(F)(F)F)C3=O)nn2)ccc1-n1cnc(C)c1 (centres unmarked) | cell-free assay, competition with immobilised ligand | 1 µM | 100 |
| Nc1ncc2c(n1)-c1c([nH]c3ccc(C#CC4CC4)cc13)CCCC2 | binding, competition with immobilised ligand | 1 µM | 79 |
| COc1cnc(Nc2cccc(S(N)(=O)=O)c2)nc1N1CCN(c2ccccc2)C(=O)C1 | binding, competition with immobilised ligand | 1 µM | 68 |
| O=C(Nc1c[nH]nc1C(=O)NC1CCNCC1)c1cc(F)cc(F)c1 | binding, competition with immobilised ligand | 1 µM | 100 |
| CSc1cccnc1N1CCN(Cc2nc3ccccc3[nH]2)CC1 | cell-free assay, competition with immobilised ligand | 1 µM | 81 |
| c1cnn2ncc(-c3ccnc(N4CCC45COC5)n3)c2c1 | binding | 1 µM | 40 |
| O=S(=O)(NC1CCC(c2cc(F)ccc2F)(S(=O)(=O)c2ccc(Cl)cc2)CC1)C(F)(F)F (centres unmarked) | cell-free assay, competition with immobilised ligand | 1 µM | 85 |
| O=C(c1ccc(Nc2ncc(Cl)c(-c3ccc(Cl)s3)n2)cc1)N1CCC(N2CCCC2)CC1 | binding, competition with immobilised ligand | 1 µM | 0.9 |
| Cc1cc(-n2nc(Cc3cc(F)cc(C(F)(F)F)c3)nc2C)ccc1C(N)=O | cell-free assay, competition with immobilised ligand | 1 µM | 100 |
| Cc1cnn2ncc(-c3ccnc(N(C)C)n3)c2c1 | binding | 1 µM | 86 |
| CC(=O)N1CCC(c2ccc(C(=O)NC(=N)N)cc2C(F)(F)F)CC1 | cell-free assay, competition with immobilised ligand | 1 µM | 95 |
| CN(C)c1nccc(-c2cnc3ncccn23)n1 | binding | 1 µM | 47 |
